Measurements from ChEMBL document CHEMBL1132904, “'Double-Drugs'--a new class of prodrug form of an HIV protease inhibitor conjugated with a reverse transcriptase inhibitor by a spontaneously cleavable linker” (Bioorg Med Chem Lett, 2000).
pEC50: −log10 of the molar value. Values after ≈ are worked out from the molar mass of the structure shown. Active and inactive are the calls of the source. The calls are words filed in the database; no cut-off is given here.

Assays:
[1] = biological target: Human immunodeficiency virus type 1 protease (Human immunodeficiency virus 1) (UniProt Q72874); experiment: Inhibitory activity against HIV protease; Active
[2] = biological target: Human immunodeficiency virus type 1 protease (Human immunodeficiency virus 1) (UniProt Q72874); experiment: Compound was evaluated for the percentage inhibition of HIV protease at 5 uM
[3] = tested on: Human immunodeficiency virus 1; experiment: Relative potency of compound to that of AZT was determined
[4] = Water solubility by RP-HPLC; format: ADME
Summary of the method: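 Aliquots of compound solutions were injected onto HPLC. Dissolved concentration was determined by comparison of peak area.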

[5] = tested on: MOLT-4; experiment: Compound was evaluated for anti-HIV activity against HIV-1Lal inoculated with Molt-4 cells; format: functional, cell-based; conditions: Homo sapiens
Summary of the method: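 HIV-1 LAI (100 TCID50) was inoculated together with 4-fold serial dilutions of compound onto Molt-4 cells at 5000 cells/well. Cultures were kept 7 days. Surviving cells were quantified by WST-8 assay, and EC50 was calculated from the ratios of surviving cells.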

[6] = Therapeutic index was determined; conditions: read-out: Therapeutic index
[7] = biological target: Human immunodeficiency virus type 1 protease (Human immunodeficiency virus 1, UniProt Q72874); experiment: Inhibitory activity against HIV-1 IIIB/CEM-SS protease

| SMILES | Activity [1] | pEC50 [5] | other results |
| --- | --- | --- | --- |
| Cc1ccccc1CNC(=O)[C@H]1N(C(=O)[C@H](O)[C@@H](Cc2ccccc2)NC(=O)CC(C)(C)C(=O)OCC2OC(n3cc(C)c(=O)[nH]c3=O)CC2N=[N+]=[N-])CSC1(C)C (stereo partly drawn) | Active | – | – |
| Cc1cccc(C)c1OCC(=O)N[C@@H](Cc1ccccc1)[C@H](OC(=O)CCC(=O)NCCC(=O)OCC1OC(n2cc(C)c(=O)[nH]c2=O)CC1N=[N+]=[N-])C(=O)N1CSC(C)(C)[C@H]1C(=O)NC(C)(C)C (stereo partly drawn) [KNI-1046] | – | 9.00 | inhibition [2]: 7%; Relative potency [3]: 6.2; solubility [4]: 373 µg/mL (≈ 382 µM) |
| Cc1cn([C@H]2C[C@H](N=[N+]=[N-])[C@@H](CO)O2)c(=O)[nH]c1=O [ZIDOVUDINE] | – | 8.21 | – |
| CC(C)(C)NC(=O)[C@H]1N(C(=O)[C@@H](O)[C@H](Cc2ccccc2)NC(=O)CC(C)(C)C(=O)O)CSC1(C)C | Active | – | – |
| Cc1cn(C2CC(N=[N+]=[N-])C(COC(=O)CN)O2)c(=O)[nH]c1=O (stereo not drawn) | Active | – | – |
| Cc1ccccc1CNC(=O)[C@H]1N(C(=O)[C@@H](O)[C@H](Cc2ccccc2)NC(=O)CC(C)(C)C(=O)O)CSC1(C)C | Active | – | – |
| Cc1cn(C2CC(N=[N+]=[N-])C(COC(=O)CCN)O2)c(=O)[nH]c1=O (stereo not drawn) | Active | – | – |
| Cc1cn(C2CC(N=[N+]=[N-])C(COC(=O)C(C)(C)CC(=O)N[C@H](Cc3ccccc3)[C@@H](O)C(=O)N3CSC(C)(C)[C@H]3C(=O)NC(C)(C)C)O2)c(=O)[nH]c1=O (stereo partly drawn) | Active | – | – |
| Cc1cccc(C)c1OCC(=O)N[C@@H](Cc1ccccc1)[C@H](OC(=O)CCC(=O)OCC1OC(n2cc(C)c(=O)[nH]c2=O)CC1N=[N+]=[N-])C(=O)N1CSC(C)(C)[C@H]1C(=O)NC(C)(C)C (stereo partly drawn) | – | – | pEC50 [7]: 6.72 |

The next lines start with results.

| Activity [1] | pEC50 [5] | SMILES | other results |
| --- | --- | --- | --- |
| Active | – | Cc1cccc(C)c1OCC(=O)N[C@@H](Cc1ccccc1)[C@H](OC(=O)CCC(=O)O)C(=O)N1CSC(C)(C)[C@H]1C(=O)NC(C)(C)C | – |
| – | 8.28 | Cc1cccc(C)c1OCC(=O)N[C@@H](Cc1ccccc1)[C@H](OC(=O)CCC(=O)NCC(=O)OCC1OC(n2cc(C)c(=O)[nH]c2=O)CC1N=[N+]=[N-])C(=O)N1CSC(C)(C)[C@H]1C(=O)NC(C)(C)C (stereo partly drawn) [KNI-1038] | inhibition [2]: 37%; Relative potency [3]: 1.2; solubility [4]: 290 µg/mL (≈ 301 µM) |
| – | 10.00 | Cc1cccc(C)c1OCC(=O)N[C@@H](Cc1ccccc1)[C@H](OC(=O)CCCC(=O)NCC(=O)OCC1OC(n2cc(C)c(=O)[nH]c2=O)CC1N=[N+]=[N-])C(=O)N1CSC(C)(C)[C@H]1C(=O)NC(C)(C)C (stereo partly drawn) [KNI-1039] | inhibition [2]: 55%; Relative potency [3]: 62; solubility [4]: 371 µg/mL (≈ 380 µM); selectivity ratio [6]: > 2000 |
| – | 7.04 | Cc1cccc(C)c1OCC(=O)N[C@@H](Cc1ccccc1)[C@H](O)C(=O)N1CSC(C)(C)[C@H]1C(=O)NC(C)(C)C | – |
| – | 8.47 | Cc1cccc(C)c1OCC(=O)N[C@@H](Cc1ccccc1)[C@H](OC(=O)CCCC(=O)NCCC(=O)OCC1OC(n2cc(C)c(=O)[nH]c2=O)CC1N=[N+]=[N-])C(=O)N1CSC(C)(C)[C@H]1C(=O)NC(C)(C)C (stereo partly drawn) | inhibition [2]: 12%; Relative potency [3]: 1.8; solubility [4]: 235 µg/mL (≈ 237 µM) |
| Active | – | Cc1cccc(C)c1OCC(=O)N[C@@H](Cc1ccccc1)[C@H](OC(=O)CCCC(=O)O)C(=O)N1CSC(C)(C)[C@H]1C(=O)NC(C)(C)C | – |
